Screens deposited in PubChem BioAssay by several laboratories.
This is a sample that favours compounds with a hit; in the whole collection about 2.1% have one here.
LMPTP block – blocks human LMPTP phosphatase | P24666 | recombinant LMPTP-A, OMFP fluorogenic substrate, fluorescence intensity | inhibition, % at 20 µM | hit rate 0.22% among 360,000;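 active = compounds that cut the enzyme signal by at least half of the control window in the single-dose screen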;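 also: plate controls were DMSO wells with enzyme plus substrate for no effect and substrate without enzyme for full effect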
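Test system – LMPTP-A enzyme · Amount – LMPTP-A at 0.625 nM final in the reaction · Buffer or medium – Bis-Tris pH 6.0, DTT, detergent · Reagent – OMFP 400 µM · Doses – single 20 µM dose · Schedule – reaction 50 min, room temperature, dark · Detection – fluorescence intensity of OMFP turnover product · Evaluation – percent inhibition versus substrate-only and uninhibited controls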
Scp1 inh – Scp-1 (human) phosphatase inhibition; Q9GZU7; Recombinant Scp1, phosphopeptide, malachite green phosphate absorbance; inhibition, % at 20 µM; hit rate 0.88% among 340,000;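 active = inhibition above about 50% at 20 µM, limit read from the data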;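 also: plate controls were DMSO wells with enzyme for no effect and wells lacking enzyme for full effect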
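Test system: SCP-1 catalytic domain; Buffer or medium: Acidic Tris acetate buffer with magnesium and detergent; Also added: Phosphorylated 17-residue peptide substrate; Compound: single 20 µM dose, 1% DMSO; Schedule: enzyme reaction 45 min at room temperature, colour 5 min, stabilisation 30 min; Signal: Phosphate-binding colour reagent, absorbance read at 630 nm.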
SUMO1-SIM PPI – SUMO1-SIM interaction modulation. P63165. SUMO1 binding to a labelled peptide, TR-FRET, 1 h. inhibition, % at 20 µM. hit rate 0.33% among 360,000. AID 602429; in the data active = inhibition above about 37%
STEP block – inhibitors of human striatal-enriched phosphatase STEP. P54829. recombinant STEP, OMFP fluorogenic substrate, fluorescence. inhibition, % at 20 µM. hit rate 0.25% among 360,000;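 active = inhibition at 20 µM, scaled per plate between control wells, above about 37%, limit read from the data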;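 also: 0% = DMSO with enzyme and substrate and 100% = substrate only without enzyme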
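Material: STEP (striatal-enriched tyrosine phosphatase) enzyme, cell-free; Compound dosing: 20 µM single dose in 1% DMSO; Technique: fluorescence read at 480 nm ex / 540 nm em; Times: reaction 20 min, ambient temperature; Medium: 50 mM Bis-Tris pH 6.0 with 2.5 mM DTT and 0.005% Tween 20; Also added: OMFP at 25 µM.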
DNMT1 block – blocks human DNA methyltransferase DNMT1. P26358. DNMT1 molecular beacon, Hinp1I cleavage, fluorescence. inhibition (reported as % activation of signal), % at 10 µM. hit rate 0.83% among 360,000; in the data active = inhibition above about 50%
Target sequence (P26358 504-1616 limits assumed): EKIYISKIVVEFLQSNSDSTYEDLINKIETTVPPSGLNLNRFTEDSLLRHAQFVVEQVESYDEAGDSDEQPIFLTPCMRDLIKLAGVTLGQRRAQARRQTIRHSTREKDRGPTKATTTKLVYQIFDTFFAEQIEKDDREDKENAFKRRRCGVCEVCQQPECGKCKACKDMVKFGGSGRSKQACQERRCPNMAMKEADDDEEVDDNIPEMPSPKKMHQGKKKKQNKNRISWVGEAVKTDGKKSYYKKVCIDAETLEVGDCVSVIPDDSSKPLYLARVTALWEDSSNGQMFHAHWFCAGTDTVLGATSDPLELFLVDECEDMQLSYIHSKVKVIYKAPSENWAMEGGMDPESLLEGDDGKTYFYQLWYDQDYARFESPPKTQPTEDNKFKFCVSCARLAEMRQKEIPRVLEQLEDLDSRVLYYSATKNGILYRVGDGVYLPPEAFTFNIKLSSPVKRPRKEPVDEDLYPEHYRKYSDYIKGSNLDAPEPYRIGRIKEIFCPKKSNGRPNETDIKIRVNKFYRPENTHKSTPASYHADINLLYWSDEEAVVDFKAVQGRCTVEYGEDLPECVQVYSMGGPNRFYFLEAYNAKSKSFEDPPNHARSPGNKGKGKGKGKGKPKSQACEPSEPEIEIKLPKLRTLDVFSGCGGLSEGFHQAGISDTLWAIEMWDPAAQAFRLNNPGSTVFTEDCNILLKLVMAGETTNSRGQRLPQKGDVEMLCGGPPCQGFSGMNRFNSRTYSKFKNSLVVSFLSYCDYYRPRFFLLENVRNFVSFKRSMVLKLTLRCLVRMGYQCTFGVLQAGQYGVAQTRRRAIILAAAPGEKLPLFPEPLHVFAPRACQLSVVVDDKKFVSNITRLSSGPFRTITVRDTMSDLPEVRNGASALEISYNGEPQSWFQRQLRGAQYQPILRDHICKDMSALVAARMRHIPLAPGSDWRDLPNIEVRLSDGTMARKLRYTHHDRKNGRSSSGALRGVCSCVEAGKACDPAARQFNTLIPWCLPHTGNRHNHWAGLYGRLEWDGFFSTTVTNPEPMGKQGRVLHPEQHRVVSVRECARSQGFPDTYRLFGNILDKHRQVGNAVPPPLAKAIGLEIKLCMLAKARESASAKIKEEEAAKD
GRK2 aptamer HTS – human GRK2 inhibition via aptamer displacement | bead flow cytometry, FAM-aptamer displacement from GRK2 | inhibition of aptamer binding, % at 10 µM | hit rate 0.59% among 330,000 | AID 488847;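 active = inhibition of aptamer binding above 40%, roughly 3 SD of noise, on plates passing a quality check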;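 also: median bead fluorescence of bound FAM aptamer so fluorescent compounds give negative values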
Active calls of the source: *; x = no result shown.

SMILES	LMPTP block	Scp1 inh	SUMO1-SIM PPI	STEP block	DNMT1 block	GRK2 aptamer HTS
COc1ccc2nc(COC(=O)c3cccc([N+](=O)[O-])c3)c(C(C)=O)[n+]([O-])c2c1	1.2	-7.0	-6.5	-0.5	-5.6	4.0
CCn1cc(C(=O)NCc2ccccc2)c(=O)c2cc(F)c(N3CCN(C(=O)c4ccco4)CC3)cc21	6.1	3.6	13.0	2.0	-9.2	0.0
CC(CC(=O)OCC(=O)Nc1ccc2[nH]c(=O)[nH]c2c1)c1ccccc1 (centres undefined)	0.2	4.8	46.1*	-1.5	2.1	1.0
COc1ccc2c(C)cc(SCC(=O)Nc3nsc(-c4ccc(C)cc4)n3)nc2c1	2.8	3.4	-0.7	0.2	-0.5	45.0*
COc1ccc(-c2cc(NC=O)c3ncc(-c4cccc(C(=O)NCCN(C)C)c4)n3c2)cn1	-2.5	x	-33.3	2.8	-1.0	x
CCCC(=O)N1CCC1(C)C(=O)Nc1ccc2nccnc2c1 (centres undefined)	2.0	x	-12.8	-2.0	5.1	x
CC(C)=CCC/C(C)=C/CC/C(C)=C/CC/C(C)=C/CC1=C(C)C(=O)c2ccccc2C1=O	-0.4	-1.2	-8.6	-0.4	-4.5	0.0
COc1cccc(-c2oc3c(c2C(=O)OCCN(C)C)C(O)CCC3)c1 (centres undefined)	-1.0	x	0.5	x	x	x
CC(=O)C1CCC2C3CC=C4CC(SC(=N)N)CCC4(C)C3CCC12C (centres undefined)	62.7*	17.0	-54.1	4.7	4.7	x
O=Nc1c(-c2c(O)[nH]c3cc(Br)ccc23)[nH]c2ccccc12	6.1	-13.9	43.8*	4.8	-30.4	2.0
O=C(O)CN1CCNCCN(CC(=O)O)CCNCC1	-4.2	-1.8	59.0*	-0.8	9.1	x
CCn1cc(C(=O)O)c(=O)c2cc(F)c(N3CCN(C(=S)NC(=O)c4cc(OC)cc(OC)c4)CC3)cc21	62.6*	7.0	11.8	4.6	3.1	1.0
Cc1[nH]c(=O)c(C#N)cc1-c1csc(-c2ccccc2)n1	60.4*	9.1	6.0	-1.9	15.0	0.0
CC(C)(C)C1CCc2c(sc(NC(=O)C3CC=CCC3C(=O)O)c2C#N)C1 (centres undefined)	0.2	2.6	6.0	2.2	10.1	6.0
CC(=O)N1CCN(c2nc(-c3ccco3)c3c(c2C#N)CC(C)(C)SC3)CC1	1.0	-11.9	8.1	2.9	-7.8	0.0
CCN1CCN(c2ccc(Nc3ccnc4ccccc34)cc2)CC1	66.8*	-2.2	-28.3	-2.6	6.7	0.0
NC(=O)c1ccc[n+](Cc2ccccc2)c1	-1.8	-11.1	-2.0	-2.6	1.2	80.0*
CC(Cc1c[nH]c2ccccc12)C(=O)O (centres undefined)	-0.3	66.3*	-2.3	5.3	73.0*	21.0
COc1ccc(S(=O)(=O)N2CCC[C@H]2C(=O)N2CCC[C@H]2C(=O)NCc2ccc(F)cc2F)cc1C	0.8	x	2.8	x	x	x
COc1ccccc1CN(C)C[C@@H]1OCc2cnnn2CCCC(=O)N([C@@H](C)CO)C[C@H]1C	-1.9	x	1.6	0.5	-2.4	x
CC(=O)NN1C(=O)/C(=C\c2ccc(O)cc2)SC1=S	1.3	-2.7	-63.9	6.0	-0.5	79.0*
CC(=O)c1ccc(NC(=O)c2ccc(N3C(=O)c4cccnc4C3=O)cc2)cc1	3.2	7.0	41.2*	1.9	-4.5	0.0
C=CCOc1ccccc1/C=c1\sc2nc(=O)c(C)nn2c1=O	2.6	7.7	24.5	2.6	52.9*	1.0
O=C(Nc1ccc(Cl)cc1)C1Cc2c(-c3ccccc3)ccnc2O1 (centres undefined)	0.8	x	1.1	-3.2	1.3	x
COc1cc(N2C(=O)CSC23C(=O)Nc2ccccc23)cc(OC)c1OC (centres undefined)	-1.7	-6.7	0.0	-8.8	-0.1	0.0
SMILES	LMPTP block	Scp1 inh	SUMO1-SIM PPI	STEP block	DNMT1 block	GRK2 aptamer HTS
C/C(=N\NC(=O)c1cc(O)ccc1O)c1cccc(NC(=O)c2ccc(Cl)cc2)c1	44.0	48.8	43.8*	12.4	-13.3	0.0
COc1ccc(NC(=O)c2ccc(CNc3c(N4CCCC4)c(=O)c3=O)cc2)cc1Cl	3.6	-4.3	58.3*	0.1	0.8	2.0
COc1ccc(N=c2oc3ccccc3cc2C(=O)Nc2ccccn2)cc1OC	x	x	x	x	x	72.0*
CCOc1ccc(NC(=O)CN2C(=O)CSc3ccc(S(=O)(=O)N4CCCC4)cc32)cc1	1.1	22.9	2.5	1.7	0.1	0.0
NS(=O)(=O)c1ccc(N=Nc2c[nH]c(=O)c(O)c2)cc1	29.8	70.2*	26.8	10.2	11.1	7.0
O=C(c1nc2ccccn2c1CNCC1OCCc2ccccc21)N1CCOCC1 (centres undefined)	-1.3	2.5	-2.2	3.7	0.5	3.0
CCCN(CCC)C(=O)CC(c1ccc(F)cc1)c1ccco1 (centres undefined)	0.7	-8.7	-2.9	48.1*	12.5	7.0
CN(C)c1ccc(Sc2ccc3nc(N)nc(N)c3c2)cc1	51.1*	x	-31.5	1.9	-20.2	x
COc1ccc(NC(=O)c2ccc(CNc3c(NC4CCCCC4)c(=O)c3=O)cc2)c(OC)c1	0.1	-7.6	0.8	2.1	4.6	0.0
COc1cc2c(C#N)c(N3CCc4ccccc4C3)nc(N)c2c(N)n1	3.9	4.5	46.6*	6.1	24.7	4.0
O=C(NN1C(=O)/C(=C/c2ccc(O)c(O)c2)SC1=S)c1ccccc1	31.4	-17.1	4.8	3.6	50.3*	2.0
Cc1nc2cc(NC(=O)N3CCN(c4ccccn4)CC3)ccc2o1	4.5	-7.7	0.3	-3.1	0.2	0.0
Cc1ccc(S(=O)(=O)N2C[C@H]3C(=O)C[C@@H](c4ccc(Cl)cc4)N(S(=O)(=O)c4ccccc4C)[C@H]3C[C@H]2c2ccc(Cl)cc2)cc1	1.1	x	25.7	-4.1	-3.9	x
Clc1ccc(-c2ccc(CNCc3ccccn3)o2)cc1	-1.0	-9.4	-3.5	-1.3	0.8	0.0
NC(=O)c1ccc(NC(=O)CSC2=Nc3ccccc3C3CC=NN23)cc1 (centres undefined)	0.1	-5.2	47.1*	-2.5	-1.3	13.0
COc1cc(/C=C2\C(C)=C(C#N)c3nc(N)c(C#N)c(C)c32)ccc1OCC(=O)O	10.4	0.2	45.5*	0.5	-3.0	1.0
CN=CC1=C(O)c2ccccc2C1=O	-0.2	-6.8	-12.0	-2.6	3.7	3.0
O=C(Nc1ccccc1)Nc1nnc([C@@H]2C[C@H](O)[C@@H](CO)O2)s1	-1.8	x	4.9	2.1	3.5	x
CC1CCCN(C(=O)c2ccc3c(=O)n4nc(Nc5ccccc5)sc4nc3c2)C1 (centres undefined)	0.5	x	-2.8	2.6	1.9	x
